Assay results taken from article PMC3075368 (Journal of molecular and cellular cardiology, 2011).
Where two headings read alike, the source gives them in different places. Bridge positions count the residues as written; N and C are the ends. Ends that are not written are not given here.

How the values were obtained:
[1] = system: heart function in rats after ischemia/reperfusion injury; conditions: rat, in vivo
[2] = system: heart function in rats after ischemia/reperfusion injury
[3] = molecular target: T1, alpha-B crystalline (Homo sapiens, UniProt P02511); experiment: Surface Plasmon Resonance assay; assay type: binding; conditions: biotinylated peptide on streptavidin coated chips, Biacore 2000
T1 sequence (P02511 1-175): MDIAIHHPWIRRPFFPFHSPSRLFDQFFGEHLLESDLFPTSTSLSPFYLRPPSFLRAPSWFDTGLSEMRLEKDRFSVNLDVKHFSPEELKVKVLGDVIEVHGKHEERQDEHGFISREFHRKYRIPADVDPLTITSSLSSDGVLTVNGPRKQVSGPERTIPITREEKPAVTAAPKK

[4] = system: ischemic left ventricle; experiment: Western analysis of post-ischemic cardiac tissue with anti-mCherry antibody; assay type: in vivo, mouse; conditions: versus negative controls
Method in brief: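 Mice had 15 min ischemia then 5 min reperfusion. Recombinant Sumo-mCherry–test peptide (Ni-NTA plus size-exclusion purified; 10 mg/mL PBS stock) was given 1 mg i.v. Controls were unconjugated Sumo-mCherry, linear or scrambled peptide fusions, and PBS. After 5 min circulation, ischemic LV, non-ischemic LV and RV were snap frozen, RIPA-homogenized, sonicated and centrifuged, then blotted with rabbit anti-RFP. Three blinded sets, 5 mice each.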

[5] = echocardiography, 24 hours after administration, n=4, mean ± SEM
[6] = hemodynamic measurement, 24 hours after administration, n=4, mean ± SEM

With “CSKTALSMC (disulfide 1-9 (inferred)) [scrambled peptide]” the “% Fractional shortening” value [1] was 43.20±3.22%, the Anterior wall thickness [1] was 2.08±0.08 mm and the Cardiac index [1] was 20.96±4.48 ml/min per 100 g. The Cardiac output [1] was 44530 ± 7633 µL/min, the Ejection fraction [1] was 27.89±3.01% and the End-diastolic dimension [1] was 5.16±0.23 mm. For the same substance, the End-diastolic pressure [1] was 3.08±0.22 mmHg, the End-diastolic volume [1] was 362.72 ± 14.82 µL and the End-systolic dimension [1] was 2.93±0.18 mm. It also gave an End-systolic pressure [1] of 120.1±3.48 mmHg, an End-systolic volume [1] of 260.91 ± 10.99 µL and a Heart rate [1] of 430.75±20.59 beats/min. For the same substance, the LVM/BW [1] was 2.94±0.32, the Left ventricle mass [1] was 646 ± 55.48 g and the Posterior wall thickness [1] was 1.83±0.06 mm. It also gave a Stroke volume [1] of 101.81 ± 13.74 µL.
With CSTSMLKAC (disulfide 1-9 (inferred)) the Body weight ([2]; 24 hours after administration, n=4, mean ± SEM) was 260.25 ± 13.14 g, the “impairment in LV contractile function” value ([2]; 24 hours after systemic administration, versus scrambled peptide and PBS, n=4 each) was “did not induce any significant impairment” and the “% Fractional shortening” value [2, 5] was 54.05±6.72%. The Anterior wall thickness [2, 5] was 2.00±0.04 mm, the End-diastolic dimension [2, 5] was 5.33±0.36 mm and the End-systolic dimension [2, 5] was 2.49±0.51 mm. The Posterior wall thickness [2, 5] was 1.73±0.10 mm, the Cardiac index [2, 6] was 19.87±2.54 ml/min per 100 g and the Cardiac output [2, 6] was 51430 ± 6708 µL/min. For the same substance, the Ejection fraction [2, 6] was 28.44±2.09%, the End-diastolic pressure [2, 6] was 3.96±0.67 mmHg and the End-diastolic volume [2, 6] was 393.56 ± 25.62 µL. The End-systolic pressure [2, 6] was 119±3.16 mmHg, the End-systolic volume [2, 6] was 280.76 ± 15.91 µL and the Stroke volume [2, 6] was 112.82 ± 13.61 µL. The “interaction with alpha-B crystalline” value [3] was “a significant interaction between CSTSMLKAC and alpha-B crystalline was not demonstrated”.
With Sumo-mCherry-CSTSMLKAC the “homing of the protein to post-ischemic cardiac tissue” value [4] was “clear homing”.
